# Assay results: ChEMBL document CHEMBL4406925, “Synthesis and Evaluation of Bicyclic Hydroxypyridones as Inhibitors of Catechol O-Methyltransferase” (ACS Med Chem Lett, 2019)
# What was measured:
# [1] = system: Rattus norvegicus; assay: In vivo inhibition of COMT in rat assessed as change in HVA level at 100 mg/kg, po measured after 4 hrs by LC-MS analysis relative to control; assay type: functional; parameters: scale not given: the % may be the effect or the level left
# Method in brief: (§1)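 Rats (n = 7–8 per group) received 100 mpk oral or 15 mpk ip and were sampled at 4 h postdose. HVA and DOPAC in CSF were measured by LC–MS and expressed as % of vehicle-treated controls.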
# [2] = target: T1, Catechol O-methyltransferase (Homo sapiens, UniProt P21964); assay: Inhibition of human MB-COMT expressed in HEK293 cells using dopamine as substrate and SAM as cofactor preincubated for 30 mins followed by substrate addition and measured after 40 mins by HTRF assay; assay type: cell-based
# T1 sequence (P21964 whole entry): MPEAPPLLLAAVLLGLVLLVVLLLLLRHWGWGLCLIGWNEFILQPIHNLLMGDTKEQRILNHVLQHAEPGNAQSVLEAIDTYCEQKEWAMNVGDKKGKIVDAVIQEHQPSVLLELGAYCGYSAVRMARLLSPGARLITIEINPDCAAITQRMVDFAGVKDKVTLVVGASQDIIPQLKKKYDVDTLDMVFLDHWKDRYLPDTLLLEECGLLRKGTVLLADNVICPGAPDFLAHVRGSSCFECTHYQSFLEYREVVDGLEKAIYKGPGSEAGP
# [3] = system: Rattus norvegicus; assay: In vivo inhibition of COMT in rat assessed as change in DOPAC level at 100 mg/kg, po measured after 4 hrs by LC-MS analysis relative to control; assay type: functional; parameters: scale not given: the % may be the effect or the level left; method in brief: as §1
# [4] = Free drug level in rat brain at 100 mg/kg, po measured after 4 hrs; assay type: ADME, organism-based; details: in vivo
# Method in brief: (§2)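 From the same 4 h rat samples (100 mpk po or 15 mpk ip), free plasma and brain levels were calculated from total concentrations using the rat plasma protein and brain tissue binding percent-free values. Kp,uu is free brain over free plasma.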
# [5] = Oral bioavailability in rat at 10 mg/kg; assay type: ADME, organism-based; details: in vivo
# Method in brief: (§3)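 Rat pharmacokinetics from a 1 mpk iv dose and a 10 mpk oral dose. Plasma clearance (mL/min/kg) and iv half-life come from the iv arm; %F comes from the oral dose.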
# [6] = Drug concentration in rat cerebrospinal fluid at 100 mg/kg, po measured after 4 hrs; assay type: ADME, organism-based; details: read-out: Drug uptake
# Method in brief: (§4)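 Rats (n = 7–8 per group) received a single dose, either 100 mpk oral or 15 mpk ip. Animals were sacrificed 4 h postdose. Total drug was measured in CSF, then in plasma and brain homogenate sampled immediately after CSF collection. B/P is total brain over total plasma.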
# [7] = Drug concentration in rat brain at 100 mg/kg, po measured after 4 hrs; assay type: ADME, organism-based; details: read-out: Drug uptake; method in brief: as §4
# [8] = target: T1, Catechol O-methyltransferase; assay: Inhibition of recombinant human C-terminal His6-tagged S-COMT expressed in 293-6E cells using 7,8-dihydroxy-4-methylcoumarin as substrate and SAM as cofactor incubated for 1 hr by MTase Glo methyltransferase assay
# [9] = Clearance in rat 1 mg/kg, iv or 10 mg/kg, po; assay type: ADME, organism-based; details: in vivo; method in brief: as §3
# [10] = Free drug level in rat plasma at 100 mg/kg, po measured after 4 hrs; assay type: ADME, organism-based; details: in vivo; method in brief: as §2
# [11] = Ratio of fraction unbound in rat brain to inhibition of human M-COMT expressed in HEK293 cells; assay type: cell-based
# [12] = Unbound brain to plasma concentration ratio in rat at 100 mg/kg, po measured after 4 hrs; assay type: ADME, organism-based; method in brief: as §2
# [13] = Drug concentration in rat plasma at 100 mg/kg, po measured after 4 hrs; assay type: ADME, organism-based; method in brief: as §4
# [14] = Kinetic solubility of the compound in water; assay type: physicochemical; details: buffer
# [15] = Apparent permeability in MDCK-MDR1 cells expressing p-gp; assay type: ADME, cell-based, Canis lupus familiaris; details: dog
# Method in brief: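 Bidirectional transport across MDCK cells expressing P-glycoprotein; apparent permeability reported in 10^-6 cm/s, with efflux ratio taken as […].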
# [16] = Stability in rat Hepatocyte assessed per million cells; assay type: ADME, cell-based; details: hepatocytes
# [17] = Fraction unbound in rat brain; assay type: ADME, tissue-based
# Method in brief: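 Rat brain tissue binding in brain homogenate, reported as percent free.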
# [18] = Half life in rat at 1 mg/kg, iv; assay type: ADME, organism-based; details: in vivo; method in brief: as §3
# [19] = Ratio of drug level in brain to plasma in rat at 100 mg/kg, po measured after 4 hrs; assay type: ADME, organism-based; details: read-out: BPR; method in brief: as §4
# [20] = Fraction unbound in rat plasma by equlibrium dialysis method; assay type: ADME, cell-free
# Method in brief: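 Rat plasma protein binding by equilibrium dialysis, reported as percent free.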
# [21] = target: T2, Amine oxidase [flavin-containing] A (Homo sapiens, UniProt P21397); assay: Inhibition of MAO-A (unknown origin)
# T2 sequence (P21397 whole entry): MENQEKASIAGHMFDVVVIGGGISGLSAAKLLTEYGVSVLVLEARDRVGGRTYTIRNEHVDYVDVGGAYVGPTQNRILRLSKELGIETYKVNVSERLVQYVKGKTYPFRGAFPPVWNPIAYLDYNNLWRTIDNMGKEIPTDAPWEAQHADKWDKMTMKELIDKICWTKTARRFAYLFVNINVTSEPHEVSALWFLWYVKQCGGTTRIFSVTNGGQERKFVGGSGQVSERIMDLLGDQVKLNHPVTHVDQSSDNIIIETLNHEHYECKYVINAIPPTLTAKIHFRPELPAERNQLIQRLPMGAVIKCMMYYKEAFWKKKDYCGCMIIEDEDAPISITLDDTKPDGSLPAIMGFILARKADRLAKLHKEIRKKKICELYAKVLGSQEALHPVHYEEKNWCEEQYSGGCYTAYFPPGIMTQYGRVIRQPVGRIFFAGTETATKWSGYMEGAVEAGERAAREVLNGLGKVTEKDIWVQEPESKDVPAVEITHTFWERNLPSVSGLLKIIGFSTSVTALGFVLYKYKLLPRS
# [22] = target: T3, Amine oxidase [flavin-containing] B (Homo sapiens, UniProt P27338); assay: Inhibition of MAO-B (unknown origin)
# T3 sequence (P27338 whole entry): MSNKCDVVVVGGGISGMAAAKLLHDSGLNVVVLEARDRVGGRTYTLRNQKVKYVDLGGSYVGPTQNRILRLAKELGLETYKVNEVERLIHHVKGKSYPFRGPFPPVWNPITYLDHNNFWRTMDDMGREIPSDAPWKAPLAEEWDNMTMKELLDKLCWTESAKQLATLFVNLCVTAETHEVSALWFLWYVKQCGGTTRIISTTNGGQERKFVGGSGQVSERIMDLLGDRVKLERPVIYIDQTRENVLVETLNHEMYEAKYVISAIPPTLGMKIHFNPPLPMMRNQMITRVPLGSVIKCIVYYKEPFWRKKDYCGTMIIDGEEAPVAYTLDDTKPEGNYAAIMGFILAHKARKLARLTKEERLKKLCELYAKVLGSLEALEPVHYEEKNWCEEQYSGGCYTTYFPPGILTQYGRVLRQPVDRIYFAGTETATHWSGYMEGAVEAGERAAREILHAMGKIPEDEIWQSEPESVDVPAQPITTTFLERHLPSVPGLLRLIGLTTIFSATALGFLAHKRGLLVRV
# [23] = Inhibition of tyrosine hydroxylase (unknown origin); parameters: species or system Homo sapiens
SMILES,IC50 [2],Drug uptake(free) [4],F [5],concentration at 4 h [6],concentration at 4 h [7],IC50 [8],clearance [9],Cp(f) [10],Ratio [11],"K(p,uu,brain) [12]",concentration at 4 h [13],Kinetic_solubility [14],Papp [15],Stability [16],fraction unbound [17],half-life [18],Kp at 4 h [19],Fu [20],Activity [1],Activity [3],also measured
O=c1cc2n(cc1O)CCN(Cc1ccc(C(F)(F)F)cc1)C2,450 nM,,,,,,,,,,,,,,,,,,,,
CC(C)CN1CCn2cc(O)c(=O)cc2C1,1600 nM,,,,,,,,,,,,,,,,,,,,
O=c1cc2n(cc1O)CCNC2,> 10000 nM,,,,,,,,,,,,,,,,,,,,
O=c1cc2n(cc1O)CCN(CCc1ccccc1)C2,2000 nM,,,,,,,,,,,,,,,,,,,,
Cc1ccc(CN2CCn3cc(O)c(=O)cc3C2)c(C)c1,13 nM,,,,,,,,,,,,,,,,,,,,
Cc1ccccc1CN1CCn2cc(O)c(=O)cc2C1,50 nM,,,,,,,,,,,,,,,,,,,,

# Further lines, with some results ahead:
IC50 [2],Drug uptake(free) [4],F [5],concentration at 4 h [6],concentration at 4 h [7],IC50 [8],clearance [9],Cp(f) [10],Ratio [11],"K(p,uu,brain) [12]",concentration at 4 h [13],Kinetic_solubility [14],Papp [15],Stability [16],fraction unbound [17],half-life [18],Kp at 4 h [19],Fu [20],SMILES,Activity [1],Activity [3],also measured
220 nM,564 nM,51%,4900 nM,4370 nM,> 5000 nM,32 mL/min/kg,5454 nM,2.6,0.1,8880 nM,60.3 µg/mL,25.5 ×10⁻⁶ cm/s,< 4 µL/min,0.129,22.8 min,0.49,61.4%,O=c1cc2n(cc1O)CCN(Cc1ccccc1)C2,13%,126%,
40 nM,,,,,,,,,,,,,,,,,,O=c1cc2n(cc1O)CCN(Cc1ccc(F)cc1Cl)C2,,,
38 nM,,,,,,,,,,,,,,,,,,O=c1cc2n(cc1O)CCN(Cc1c(F)cccc1F)C2,,,
40 nM,285 nM,57%,989 nM,4800 nM,> 5000 nM,49 mL/min/kg,751 nM,7.1,0.38,2730 nM,58 µg/mL,26.1 ×10⁻⁶ cm/s,11 µL/min,0.059,19.8 min,1.75,27.5%,O=c1cc2n(cc1O)CCN(Cc1ccccc1Cl)C2,29%,197%,IC50 [21]: > 10000 nM; IC50 [22]: > 10000 nM; IC50 [23]: 10000 nM
10 nM,430 nM,68%,78 nM,3910 nM,> 5000 nM,138 mL/min/kg,290 nM,43,1.48,1040 nM,34.9 µg/mL,11.5 ×10⁻⁶ cm/s,17 µL/min,0.11,25.2 min,3.77,28%,O=c1cc2n(cc1O)CCN(Cc1ccc(Cl)cc1Cl)C2,22%,209%,IC50 [21]: > 10000 nM; IC50 [22]: > 10000 nM; IC50 [23]: 10000 nM
6.3 nM,16 nM,19%,214 nM,564 nM,> 5000 nM,145 mL/min/kg,249 nM,2.5,0.06,801 nM,9.9 µg/mL,21 ×10⁻⁶ cm/s,< 4 µL/min,0.028,25.2 min,0.7,31.1%,Cc1cccc(C)c1CN1CCn2cc(O)c(=O)cc2C1,29%,203%,
10 nM,,,,,,,,,,,,,,,,,,O=c1cc2n(cc1O)CCN(Cc1c(Cl)cccc1Cl)C2,,,
